In ChEMBL document CHEMBL4359879, “Synthesis and evaluation of 2-carboxy indole derivatives as potent and selective anti-leukemic agents” (Eur J Med Chem, 2019):
Active and inactive are the calls of the source. The calls are words filed in the database; no cut-off is given here.

Columns and labels:
HL-60 [1] = assay: Effect on human HL60 cells assessed as fold change in RAB39B gene expression at 1.085 uM incubated for 6 hrs by microarray-based method; format: functional
Outline: (§1)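 HL60 cells were treated in triplicate with 1.085 µM or vehicle for 6 h. Total RNA was extracted with on-column DNase treatment and profiled on expression arrays.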

RS4-11 [2] = assay: Induction of cell cycle arrest in human RS4:11 cells assessed as increase in accumulation at G2/M phase at 300 nM incubated for 18 hrs by BrdU/propidium iodide staining based flow cytometric analysis; format: functional
Outline: (§2)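 RS4;11 cells treated with 300 nM or DMSO vehicle for 18 h, then pulsed with 10 μM BrdU for 1 h. Harvested cells immunostained for BrdU/PI (cell cycle), γH2AX (DNA damage) and PARP (apoptosis). Multicolor flow cytometry gated G1, sub-G2-like, G2/M and sub-G0/G1 populations.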

HL-60 [3] = assay: Induction of cell cycle arrest in human HL60 cells assessed as accumulation of cells at G2/M phase at EC50 incubated for 18 hrs by PI staining based flow cytometric analysis (reference value: 23.0%); format: functional
HL-60 [4] = assay: Effect on human HL60 cells assessed as fold change in GPSM2 gene expression at 1.085 uM incubated for 6 hrs by microarray-based method; format: functional; outline: as §1
HL-60 [5] = assay: Effect on human HL60 cells assessed as fold change in IPO13 gene expression at 1.085 uM incubated for 6 hrs by microarray-based method; format: functional; outline: as §1
HL-60 [6] = assay: Effect on human HL60 cells assessed as fold change in CELF2 gene expression at 1.085 uM incubated for 6 hrs by microarray-based method; format: functional; outline: as §1
HL-60 [7] = assay: Effect on human HL60 cells assessed as fold change in ARL17B gene expression at 1.085 uM incubated for 6 hrs by microarray-based method; format: functional; outline: as §1
HL-60 [8] = assay: Effect on human HL60 cells assessed as fold change in C7orf43 gene expression at 1.085 uM incubated for 6 hrs by microarray-based method; format: functional; outline: as §1
HL-60 [9] = assay: Induction of cell cycle arrest in human HL60 cells assessed as accumulation of cells at G2/M phase at EC50 by PI staining based flow cytometric analysis; format: functional; conditions: TDE = time-dependent effect
HL-60 [10] = assay: Effect on human HL60 cells assessed as fold change in SPATA7 gene expression at 1.085 uM incubated for 6 hrs by microarray-based method; format: functional; outline: as §1
HL-60 [11] = assay: Effect on human HL60 cells assessed as fold change in FOXJ2 gene expression at 1.085 uM incubated for 6 hrs by microarray-based method; format: functional; outline: as §1
HL-60 [12] = assay: Effect on human HL60 cells assessed as fold change in NMNAT1 gene expression at 1.085 uM incubated for 6 hrs by microarray-based method; format: functional; outline: as §1
HL-60 [13] = assay: Induction of cell cycle arrest in human HL60 cells assessed as increase in accumulation of cells at sub G1 phase at EC50 by PI staining based flow cytometric analysis; format: functional; conditions: TDE = time-dependent effect
HL-60 [14] = assay: Effect on human HL60 cells assessed as fold change in HRH1 gene expression at 1.085 uM incubated for 6 hrs by microarray-based method; format: functional; outline: as §1
RS4-11 [15] = assay: Induction of DNA damage in human RS4:11 cells assessed as accumulation of cells at G2 phase at 300 nM incubated for 18 hrs in presence of H2AX antibody by immunofluorescent staining based flow cytometric analysis relative to control; format: functional; outline: as §2
HL-60 [16] = assay: Induction of cell cycle arrest in human HL60 cells assessed as accumulation of cells at sub G0/G1 phase at EC50 incubated for 12 hrs by PI staining based flow cytometric analysis (reference value: 1.67%); format: functional
Tubulin (Homo sapiens) = Tubulin (Homo sapiens) (UniProt P68371+Q9H4B7+P0DPH7+P68366+Q13509+Q71U36+P04350+Q3ZCM7+P07437+P68363+Q9BQE3+Q6PEY2+Q13885+Q9BVA1+Q9BUF5); assay: Inhibition of tubulin polymerization in human CEM cells at 300 nM by Western blot analysis; format: cell-based; conditions: TDE = time-dependent effect
Outline: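 Leukemia cells (RS4;11, CEM, HL60) treated with 300 nM for 0, 15, 30, 60 and 360 min. Western blotting for β-tubulin and p53, with lamin B1 as loading control and chemiluminescent detection.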

HL-60 [17] = assay: Effect on human HL60 cells assessed as fold change in MIR4658 gene expression at 1.085 uM incubated for 6 hrs by microarray-based method; format: functional; outline: as §1
HL-60 [18] = assay: Induction of cell cycle arrest in human HL60 cells assessed as accumulation of cells at sub G0/G1 phase at EC50 incubated for 18 hrs by PI staining based flow cytometric analysis (reference value: 1.67%); format: functional
HL-60 [19] = assay: Induction of cell cycle arrest in human HL60 cells assessed as accumulation of cells at S phase at EC50 incubated for 12 hrs by PI staining based flow cytometric analysis (reference value: 19.0%); format: functional
HeLa = assay: Induction of cell cycle arrest in human HeLa cells assessed as formation of condensed chromosomes at 500 nM incubated for 18 hrs by DAPI staining based fluorescence microscopic method; format: functional
Outline: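 HeLa cells (100,000/mL) cultured overnight on glass-bottom dishes, then exposed to 500 nM or 1 μM, or DMSO, for 18 h. Permeabilized (0.5% Triton X-100) and fixed (3.7% formaldehyde). Stained overnight at 4 °C with anti-β-tubulin, then Alexa Fluor 647 secondary for 1 h at room temperature, and DAPI 1 μg/mL for 10 min. Examined by fluorescence microscopy.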

CCRF-CEM = assay: Antiproliferative activity against human CEM cells incubated for 48 hrs by MTT assay; format: functional, cell-based
Outline: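 Cells grown in RPMI-1640 with 10% FBS, penicillin/streptomycin, 37 °C, 5% CO2. After 48 h of exposure to a dilution series, MTT was added (0.5 mg/ml final) for 4 h. Formazan was dissolved overnight in acidic SDS (10% SDS, 0.01 mol/L HCl) and absorbance read at 570 and 620 nm. Survival was expressed relative to controls, and EC50 was fitted from dose-response curves.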

HL-60 [20] = assay: Effect on human HL60 cells assessed as fold change in ZNF79 gene expression at 1.085 uM incubated for 6 hrs by microarray-based method; format: functional
HL-60 [21] = assay: Effect on human HL60 cells assessed as fold change in SPATA31A1 gene expression at 1.085 uM incubated for 6 hrs by microarray-based method; format: functional; outline: as §1
HL-60 [22] = assay: Effect on human HL60 cells assessed as fold change in FBXO25 gene expression at 1.085 uM incubated for 6 hrs by microarray-based method; format: functional; outline: as §1
HL-60 [23] = assay: Induction of differentiation in human HL60 cells assessed as increase in CD14 positive cells incubated for 48 hrs by 7-AAD staining-based flow cytometric analysis; format: functional, cell-based
Outline: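 Vitamin D3 at 100 nM and ATRA at 2 μM served as positive controls. Stained with APC anti-CD11b and PE anti-CD14 for 30 min at 4 °C, then 7-AAD.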

HL-60 [24] = assay: Effect on human HL60 cells assessed as fold change in ATP6AP1L gene expression at 1.085 uM incubated for 6 hrs by microarray-based method; format: functional; outline: as §1
RS4-11 [25] = assay: Induction of DNA damage in human RS4:11 cells assessed as accumulation of cells at sub G2 phase at 300 nM incubated for 18 hrs in presence of H2AX antibody by immunofluorescent staining based flow cytometric analysis relative to control; format: functional; outline: as §2

Compound: COC(=O)c1[nH]c2cc(OC)ccc2c1-c1ccc(C(F)(F)F)cc1
- fold change (FC) (HL-60 [1]): -1.53
- Activity (RS4-11 [2]): Active
- Activity (HL-60 [3]): 56.3%
- fold change (FC) (HL-60 [4]): 1.62
- fold change (FC) (HL-60 [5]): 1.8
- fold change (FC) (HL-60 [6]): 1.56
- fold change (FC) (HL-60 [7]): -1.5
- fold change (FC) (HL-60 [8]): -1.72
- Activity (HL-60 [9]): Tde
- fold change (FC) (HL-60 [10]): 1.56
- fold change (FC) (HL-60 [11]): 1.62
- fold change (FC) (HL-60 [12]): 1.5
- Activity (HL-60 [13]): Tde
- fold change (FC) (HL-60 [14]): 1.51
- Activity (RS4-11 [15]): 6.9%
- Activity (HL-60 [16]): 12.1%
- inhibition (Tubulin (Homo sapiens)): Tde
- fold change (FC) (HL-60 [17]): -1.72
- Activity (HL-60 [18]): 24.1%
- Activity (HL-60 [19]): 19.1%
- Activity (HeLa): Active
- EC50 (CCRF-CEM): 0.2 µM
- fold change (FC) (HL-60 [20]): -1.88
- fold change (FC) (HL-60 [21]): -1.61
- fold change (FC) (HL-60 [22]): 1.71
- Activity (HL-60 [23]): Dose-dependent effect
- fold change (FC) (HL-60 [24]): -1.53
- Activity (RS4-11 [25]): 2.3%
